The text below walks through data of paper PMC4831591 (International Journal of Nanomedicine, 2016).

Values after ≈ are worked out from the molar mass of the structure shown.

One data set relates to H22 cells. Kind of data set: In vitro cytotoxicity, MTT assay. As to conditions: n=3. In kind it is cell-based, murine. In outline: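 Log-phase H22 cells seeded at 10^4/well, grown 24 h, medium renewed. Treated at 0.8, 4, 20, 100, 500 μg/mL for 24 or 48 h; blank liposomes at matched concentrations. MTT (5 mg/mL stock in PBS) added for 4 h, formazan dissolved in DMSO, A490 read. Inhibition rate = (1 − A490 treated/A490 untreated)×100.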
(In general: Tetrazolium dyes change colour on reduction, which living cells bring about.)

Another data set relates to H22 tumor-bearing mice. As to the kind of experiment: In vivo antineoplastic activity in H22 tumor-bearing mice. As to conditions: 2 mg/kg per day, days 1–9, measured on day 10, n=10. The essentials:
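H22 cells in saline (1×10^7/mL) injected subcutaneously in right hind limb on day 0. Mice randomized to PBS control or treatment, 2 mg/kg tail vein daily on days 1–9 (n=10). Tumor volume by caliper and body weight daily. Killed day 10 and tumors excised and weighed. IRw = (1 − Wdrug/Wcontrol)×100.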

Data set [1] is described as follows: In vitro drug-release assay by dialysis. The format is physicochemical. As to conditions: 37°C, PBS pH 7.4, 48 hours, n=3. In outline: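 Dialysis in 2,000 Da MWCO bag against PBS pH 7.4, stirred 48 h at 37±0.5°C. Medium sampled at time points and replaced. Total drug found by methanol disruption of liposomes. Quantified by HPLC: C18 column, methanol/0.025 M KH2PO4 (11:89, pH 3 with H3PO4), 1.0 mL/min, UV 210 nm; n=3.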

Data set [2] can be described thus: Biodistribution study in H22 tumor-bearing mice. The format is in vivo. As to conditions: n=6; for AUC0–8 / Cmax / t½: 2 mg/kg intravenous. In outline: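 Subcutaneous H22 model: ascites cells from donor mice diluted in saline to 1×10^7/mL and injected into right hind limb (~0.1 mL/10 g). At ~300 mm3 tumor, mice randomized; single tail-vein 2 mg/kg; killed at 1, 2, 4, 8 h (n=6). Tumor and organs rinsed, weighed, homogenized 1:4 w/v in saline. HCl/IS/acetone extraction; FDA-validated LC-MS/MS. Noncompartmental AUC0–8, Cmax; Te = AUC target/(target+untargeted)×100.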

In general, Cmax refers to the peak of the concentration-time curve. As usually defined, the t½ is the time needed for the level to fall by half in the phase considered. Low readings indicate fast loss, high ones slow loss. Take `O=C(O)[C@@H]1[C@H](C(=O)O)[C@H]2CC[C@@H]1O2` [DM-NCTD, diacid metabolite of norcantharidin]: the figures for the “IC50 on H22 cell lines” value with H22 cells (24 hours) and with H22 cells (48 hours) were 39.6 ± 1.20 µg/mL (≈ 213 µM) and 30.0 ± 1.73 µg/mL (≈ 161 µM), respectively. In the data set on H22 tumor-bearing mice, this compound displayed a Tumor weight of 1.02 ± 0.3 g. The “IRw (inhibition rate on tumor weight)” value with H22 tumor-bearing mice (vs PBS control) stood at 30.14%. Besides, the “In vitro release of DM-NCTD” value in data set [1] is “quickly and completely released”. In addition, the “Time at which the highest concentrations were achieved in tissues and tumors” value in data set [2] (2 mg/kg tail vein) stood at 2 h. For the same compound, the “AUC0–8” value was 116.98±10.63 ng⋅h/mL in data set [2] (heart); 1,283.72±66.1 ng⋅h/mL in data set [2] (kidney); 1,481.15±51.3 ng⋅h/mL in data set [2] (liver); 266.17±13.55 ng⋅h/mL in data set [2] (lung); 740.09±25.16 ng⋅h/mL in data set [2] (spleen); 223.18±17.56 ng⋅h/mL in data set [2] (tumor). Also, the Cmax in data set [2] (heart) stood at 24.08 ± 2.39 ng/mL; in data set [2] (kidney) it was 427.14 ± 20.81 ng/mL; in data set [2] (liver) it was 330.15 ± 13.96 ng/mL; in data set [2] (lung), 73.43 ± 6.17 ng/mL; in data set [2] (spleen), 340.11 ± 17.74 ng/mL; in data set [2] (tumor), 54.57 ± 9.21 ng/mL. In addition, the t½ in data set [2] (heart) turned out to be 110 ± 15 min; in data set [2] (kidney), 56.4 ± 16.8 min; in data set [2] (liver), 56.4 ± 13.2 min; in data set [2] (lung), 90.6 ± 19.2 min; in data set [2] (spleen) it was 53.4 ± 1.2 min; in data set [2] (tumor) it was 61.2 ± 8.4 min.
